ChEMBL document CHEMBL4831507, “Development of FABP4/5 inhibitors with potential therapeutic effect on type 2 Diabetes Mellitus” (Eur J Med Chem, 2021)
pIC50, pKd: −log10 of the molar value. Calls of active or inactive are those of the source. The rule behind the calls is not given here.

Key:
[1] = target: T1, Fatty acid-binding protein, adipocyte (Homo sapiens, UniProt P15090); assay: Displacement of 1,8-ANS from FABP4 (unknown origin) at 25 uM incubated for 3 mins by fluorescence based analysis relative to control
Method in brief: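 Single-concentration percent inhibition in the 1,8-ANS displacement assay with FABP4. Compound incubated with protein and probe in phosphate buffer for 3 min at room temperature; fluorescence read at ex 370/em 470 nm.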
Target sequence in this assay (P15090 2-132 limits assumed): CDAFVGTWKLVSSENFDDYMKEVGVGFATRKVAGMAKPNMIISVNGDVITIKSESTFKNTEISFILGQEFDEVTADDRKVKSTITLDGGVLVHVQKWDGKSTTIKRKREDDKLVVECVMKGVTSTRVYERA

[2] = target: T1, Fatty acid-binding protein, adipocyte; assay: Displacement of 1,8-ANS from FABP4 (unknown origin) incubated for 3 mins by fluorescence based analysis
Method in brief: (§1)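 1,8-ANS displacement using purified recombinant FABP3, FABP4 or FABP5. Compound incubated with protein and 1,8-ANS in phosphate buffer for 3 min at room temperature. Fluorescence read at ex 370/em 470 nm. IC50 by nonlinear regression, mean ± SD of three independent experiments.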
Target sequence in this assay (P15090 whole entry): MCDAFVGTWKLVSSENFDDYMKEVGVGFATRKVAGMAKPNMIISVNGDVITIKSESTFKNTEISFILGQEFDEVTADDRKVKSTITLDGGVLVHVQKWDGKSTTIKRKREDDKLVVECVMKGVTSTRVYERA

[3] = target: Fatty acid-binding protein, heart (Homo sapiens, UniProt P05413); assay: Displacement of 1,8-ANS from FABP3 (unknown origin) incubated for 3 mins by fluorescence based analysis; method in brief: as §1
[4] = Metabolic stability in mouse liver microsomes assessed as half life at 0.1 uM preincubated for 10 mins followed by NADPH addition and measured for 60 mins by LC-MS/MS analysis; type: ADME, Microsome; details: time 70 min
Method in brief: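 Mouse liver microsomes 0.33 mg/mL in 0.1 M Tris pH 7.4 with 5 mM MgCl₂, 0.01% DMSO and 0.005% BSA. Compound final […]. Preincubated 10 min at 37 °C; reaction started with 1 mM NADPH. Samples at 0, 7, 17, 30 and 60 min quenched with cold methanol, then analysed by LC-MS/MS.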

[5] = Half life in ICR mouse at 3 mg/kg, po measured for 24 hrs by LC-MS/MS analysis; type: ADME, organism-based; details: in vivo
Method in brief: (§2)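 Male ICR mice, 20-25 g, three per group. Oral dose 3 mg/kg in PBS with 5% DMSO and 0.5% HPMC; iv dose 1 mg/kg in DMSO/EtOH/PEG300/NaCl (5/5/40/50). Blood sampled at 0.25, 0.5, 1, 2, 4, 8 and 24 h. Plasma drug measured by LC-MS/MS. Mean ± SEM, n = 3.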

[6] = Half life in ICR mouse at 1 mg/kg, iv measured for 24 hrs by LC-MS/MS analysis; type: ADME, organism-based; details: in vivo; method in brief: as §2
[7] = Cmax in ICR mouse at 3 mg/kg, po and 1 mg/kg, iv measured for 24 hrs by LC-MS/MS analysis; type: ADME, organism-based; set-up: time 24 hrs, dose 3 mg/kg; details: in vivo; method in brief: as §2
[8] = AUC in ICR mouse at 3 mg/kg, po measured for 24 hrs by LC-MS/MS analysis; type: ADME, organism-based; set-up: dose 3 mg/kg, time 24 hrs; details: in vivo; method in brief: as §2
[9] = AUC in ICR mouse at 1 mg/kg, iv measured for 24 hrs by LC-MS/MS analysis; type: ADME, organism-based; set-up: dose 1 mg/kg, time 24 hrs; details: in vivo; method in brief: as §2
[10] = Clearance in ICR mouse at 3 mg/kg, po and 1 mg/kg, iv measured for 24 hrs by LC-MS/MS analysis; type: ADME, organism-based; details: in vivo; method in brief: as §2
[11] = Oral bioavailability in ICR mouse at 3 mg/kg measured for 24 hrs by LC-MS/MS analysis; type: ADME, organism-based; details: in vivo; method in brief: as §2
[12] = system: THP-1; assay: Cytotoxicity against human THP-1 cells assessed as reduction in cell viability at 50 uM incubated for 24 hrs by CCK8 assay; type: cell-based; details: thp-1, 24 h
[13] = system: THP-1; assay: Antiinflammatory activity against LPS-induced human THP-1 cells assessed as inhibition of MCP-1 gene expression at 25 uM incubated for 18 hrs followed by LPS-stimulation and measured after 6 hrs by qRT-PCR analysis; type: functional, cell-based; details: time 24.0 hrs
Method in brief: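 THP-1 cells (1 per 48-well, 3*10⁵) differentiated with 100 nM PMA for 24 h, then washed with PBS. Compound at […] or 0.1% DMSO for 18 h, then 100 ng/ml LPS for 6 h. RNA extracted with TRIzol. MCP-1 mRNA by RT-qPCR, 2^-ΔΔCT method.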

[14] = Toxicity in C57BL/KsJ-db/db mouse assessed as effect on body weight at 50 mg/kg, po administered for 8 weeks; type: organism-based; details: in vivo, 1344 h
Method in brief: (§3)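 Male db/db mice, 6 weeks old, 10 per group, dosed 50 mg/kg by gavage daily for 8 weeks; vehicle 0.5% CMC-Na. Lean littermates received vehicle. Body weight recorded twice weekly; 6-h fasting tail glucose by glucometer weekly. OGTT on day 45: overnight fast, glucose 0.5 g/kg by gavage. ITT on day 51: 6-h fast, insulin 0.85 IU/kg ip. Glucose AUC calculated. Final serum taken after 6-h fast; HDL-C, LDL-C, TG, TCH and FABP4 measured by kits. Liver Akt and p-Akt(Ser473) by western blot.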

[15] = system: Mus musculus; assay: Antidiabetic activity in C57BL/KsJ-db/db mouse assessed as reduction in fasting blood glucose level at 50 mg/kg, po administered for 7 weeks; type: functional; details: 1176 h; method in brief: as §3
[16] = system: Mus musculus; assay: Antidiabetic activity in C57BL/KsJ-db/db mouse assessed as improvement in insulin resistance at 50 mg/kg, po administered for 51 days by insulin tolerance test; type: functional, organism-based; details: time 51.0 day; method in brief: as §3
[17] = system: Mus musculus; assay: In vivo activation of […] signaling in C57BL/KsJ-db/db mouse assessed as increase in Akt phosphorylation at Ser473 in liver at 50 mg/kg, po administered for 8 weeks by western blot analysis; type: functional, organism-based; method in brief: as §3
[18] = system: Mus musculus; assay: Improvement in lipid homeostasis in C57BL/KsJ-db/db mouse assessed as increase in high density cholesterol level in serum at 50 mg/kg, po administered for 8 weeks; type: functional, organism-based; method in brief: as §3
[19] = system: Mus musculus; assay: Improvement in lipid homeostasis in C57BL/KsJ-db/db mouse assessed as reduction in low density cholesterol level in serum at 50 mg/kg, po administered for 8 weeks; type: functional, organism-based; method in brief: as §3
[20] = system: Mus musculus; assay: Improvement in lipid homeostasis in C57BL/KsJ-db/db mouse assessed as effect on triglyceride level in serum at 50 mg/kg, po administered for 8 weeks; type: functional, organism-based; method in brief: as §3
[21] = system: Mus musculus; assay: Reduction in FABP4 level in serum of C57BL/KsJ-db/db mouse at 50 mg/kg, po administered for 8 weeks; type: functional, organism-based; method in brief: as §3
[22] = system: 3T3-L1; assay: Inhibition of FABP4 secretion in mouse 3T3-L1 cells assessed as reduction in FABP4 level in conditioned medium at 50 uM incubated for 24 hrs by immunoblotting analysis; type: functional, cell-based
Method in brief: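 Mature 3T3-L1 adipocytes starved for 6 h in DMEM with 0.5% BSA, then treated with compound at […] for 24 h. Conditioned medium ultrafiltered; lysate and medium protein measured by BCA. FABP4 immunoblotted with GAPDH, ECL detection, densitometry. Three independent experiments.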

[23] = system: 3T3-L1; assay: Anti-lipolytic activity in mouse 3T3-L1 cells assessed as inhibition of forskolin-stimulated glycerol release at 80 uM preincubated for 24 hrs followed by forskolin stimulation for 1 hr; type: functional, cell-based; details: time 25.0 hrs
[24] = target: T1, Fatty acid-binding protein, adipocyte; assay: Binding affinity to FABP4 (unknown origin) by microscale thermophoresis analysis
Target sequence in this assay (P15090 whole entry): as above

[25] = system: 3T3-L1; assay: Cytotoxicity against mouse 3T3-L1 cells assessed as reduction in cell viability at 100 uM incubated for 24 hrs by CCK8 assay; type: cell-based; details: 3t3-l1, 24 h
[26] = system: Mus musculus; assay: Antidiabetic activity in C57BL/KsJ-db/db mouse assessed as improvement in glucose metabolism at 50 mg/kg, po administered for 45 days by oral glucose tolerance test; type: functional, organism-based; details: time 45.0 day; method in brief: as §3
[27] = system: Mus musculus; assay: Improvement in lipid homeostasis in C57BL/KsJ-db/db mouse assessed as effect on total cholesterol level in serum at 50 mg/kg, po administered for 8 weeks; type: functional, organism-based; method in brief: as §3
[28] = target: T2, Fatty acid-binding protein 5 (Homo sapiens, UniProt Q01469); assay: Displacement of 1,8-ANS from FABP5 (unknown origin) incubated for 3 mins by fluorescence based analysis
[29] = species: Homo sapiens; assay: Selectivity ratio of IC50 for FABP3 (unknown origin) to IC50 for FABP4 (unknown origin); method in brief: as §1
[30] = species: Homo sapiens; assay: Selectivity ratio of IC50 for FABP3 (unknown origin) to IC50 for FABP5 (unknown origin); method in brief: as §1
[31] = target: T2, Fatty acid-binding protein 5; assay: Binding affinity to FABP5 (unknown origin) by microscale thermophoresis analysis

T2 sequence (Q01469 whole entry): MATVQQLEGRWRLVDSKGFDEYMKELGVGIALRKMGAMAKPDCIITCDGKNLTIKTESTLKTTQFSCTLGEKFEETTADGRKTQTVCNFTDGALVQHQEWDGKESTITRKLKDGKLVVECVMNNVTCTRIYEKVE
Sequence of Fatty acid-binding protein, heart (P05413 whole entry): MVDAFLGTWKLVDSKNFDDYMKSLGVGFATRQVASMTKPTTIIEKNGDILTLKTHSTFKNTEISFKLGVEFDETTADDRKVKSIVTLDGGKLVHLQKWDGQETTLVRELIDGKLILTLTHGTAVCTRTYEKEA

SMILES	inhibition [1] [%]	pIC50 [2]	pIC50 [3]	half-life at 0.1 µM [4] [h]	half-life [5] [h]	half-life [6] [h]	Cmax [7] [ng/mL]	AUC at 24 h [8] [ng·h/mL]	AUC at 24 h [9] [ng·h/mL]	clearance [10] [mL/min/kg]	bioavailability [11] [%]	Activity [12]	Activity [13]	Activity [14]	inhibition in vivo at 50 mg/kg [15] [%]	Activity [16]	Activity [17]	Activity [18]	Activity [20]	inhibition [21]	also measured
O=C(O)c1cc(NS(=O)(=O)c2ccc(-c3ccc(F)cc3Cl)c3ccccc23)ccc1F	86	5.33	3.98	1.52	1.36	2.88	782	1090	1980	8.73	18.4	Non-Toxic	Active	Non-Toxic	32.4	Active	Active	Active	inactive	Active	Activity [19]: Active; inhibition [22]: Active; Activity [23]: Active; pKd [24]: 4.96; Activity [25]: Non-Toxic; Activity [26]: Active; Activity [27]: inactive
COc1c(-c2ccc(F)cc2C)cc(S(=O)(=O)Nc2ccc(F)c(CC(=O)O)c2)c2ccccc12	94	5.42	4.07	1.47	6.04	1.78	478	1740	1940	8.56	29.9	Non-Toxic	Active	Non-Toxic	28.1	Active	Active	Active	inactive	Active	pIC50 [28]: 5.24; Ratio IC50 [29]: 22.3; Ratio IC50 [30]: 14.7; inhibition [22]: Active; Activity [23]: Active; pKd [24]: 5.50; pKd [31]: 4.85; Activity [25]: Non-Toxic; Activity [26]: Active; Activity [27]: inactive
